By IC50 is commonly meant the midpoint of a concentration-inhibition curve. Low values mean inhibition by little substance, high ones a need for much substance.

The text below walks through data of ChEMBL document CHEMBL1145210, “Novel cyano- and N-isopropylamidino-substituted derivatives of benzo[b]thiophene-2-carboxanilides and benzo[b]thieno[2,3-c]quinolones: synthesis, photochemical synthesis, crystal structure determination, and antitumor evaluation. 2” (J Med Chem, 2005).

One assay has as its system MCF7. Nature of the assay: In vitro Inhibition on growth of human MCF 7 breast carcinoma cell line. In kind it is functional, cell-based. The method in brief: (§1)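 Monolayer cultures in DMEM with 10% FBS, 2 mM L-glutamine, penicillin/streptomycin, 37 °C, 5% CO2. Cells plated on day 0 at densities set by doubling time (1 × 10⁴/mL HeLa, Hep-2, MiaPaCa-2, SW 620; 2 × 10⁴/mL MCF-7; 3 × 10⁴/mL WI 38). Compound added at five 10-fold dilutions (10^-8 to 10^-4 mol/L) for 72 h. MTT read at 570 nm, converted to percentage growth versus time-zero and untreated controls. Quadruplicate points, three experiments. IC50 by linear regression.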

Assay [1] relates to SW-620. Kind of assay: In vitro Inhibition on growth of human SW 620 colon carcinoma cell line. The assay is classed as functional, cell-based. The method in brief:
as §1

Assay [2] concerns HeLa. Nature of the assay: In vitro Inhibition on growth of human HeLa cervical carcinoma cell line. The assay is classed as functional, cell-based. The method in brief:
as §1

Assay [3] in a line: In vitro Inhibition on growth of human WI 38 diploid fibroblast cell line. In kind it is functional, cell-based. The method in brief:
as §1

Assay [4] can be described thus: In vitro Inhibition on growth of human Hep 2 laryngeal carcinoma cell line. In kind it is functional. The method in brief: as §1
The test system of assay [5] is MIA PaCa-2. Nature of the assay: In vitro Inhibition on growth of human MiaPaCa-2 pancreatic carcinoma cell line. The assay is classed as functional, cell-based. The method in brief: as §1
For assay [6], the system named is HeLa. Kind of assay: Percentage of apoptosis induced by compound in HeLa cell line after at 5 uM concentration 72 h. The assay is classed as functional, Homo sapiens. The method in brief:
(§2)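 Annexin-V assay after 72 h exposure to 5 or 10 µM. Cells washed with PBS, pelleted, and stained with Annexin-V-fluorescein plus propidium iodide in Hepes buffer. Scored by fluorescence microscopy: Annexin-V-positive cells counted as apoptotic, Annexin-V/PI double-positive as necrotic. Apoptotic fraction given as percentage of total cells.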

For assay [7], the system named is HeLa. Nature of the assay: Percentage of apoptosis induced by compound in HeLa cell line after at 10 uM concentration 72 h. In kind it is functional, Homo sapiens. The method in brief: as §2
The subject of assay [8] is SW-620. Nature of the assay: Percentage of apoptosis induced by compound in SW 620 cell line at 5 uM concentration after 72 h. In kind it is functional, Homo sapiens. The method in brief: as §2
Assay [9] deals with SW-620. Nature of the assay: Percentage of apoptosis induced by compound in SW 620 cell line at 10 uM concentration after 72 h. The assay is classed as functional, Homo sapiens. The method in brief:
as §2

The test system of assay [10] is MIA PaCa-2. Kind of assay: Percentage of apoptosis induced by compound in MiaPaCa-2 cell line at 5 uM concentration after 72 h. In kind it is functional, Homo sapiens. The method in brief: as §2
Assay [11] relates to MIA PaCa-2. Nature of the assay: Percentage of apoptosis induced by compound in MiaPaCa-2 cell line at 10 uM concentration after 72 h. In kind it is functional, Homo sapiens. The method in brief: as §2

As for `COC(=O)c1ccc2c(c1)sc1c(O)nc3ccc(C(=N)NC(C)C)cc3c12`, the IC50 in the assay on MCF7 was 65.1 µM; in the assay with SW-620 [1], 48.8 µM; in the assay on HeLa [2], 4.79 µM; in assay [3], greater than 100 µM; in assay [4], 45.9 µM; in the assay with MIA PaCa-2 [5], 5.64 µM. Further, the Apoptosis is recorded as 12% with HeLa [6]; 17% in the assay on HeLa [7]; 7% in the assay with SW-620 [8]; 9% in the assay on SW-620 [9]; 4% in the assay on MIA PaCa-2 [10]; 13% with MIA PaCa-2 [11].

Turning to `COC(=O)c1ccc(NC(=O)c2sc3cc(C#N)ccc3c2Cl)cc1`, the IC50 was greater than 100 µM in the assay on MCF7; 4.62 µM with SW-620 [1]; 24.1 µM in the assay with HeLa [2]; 2.71 µM in [3]; 59.1 µM in assay [4]; greater than 100 µM in the assay with MIA PaCa-2 [5]. Also, the Apoptosis is given as 6% in the assay with HeLa [6]; 52% in the assay on HeLa [7]; 6% in the assay on SW-620 [8]; 71% in the assay on SW-620 [9]; 3% in the assay with MIA PaCa-2 [10]; 9% with MIA PaCa-2 [11].

For `Cc1ccc2c(c1)sc1c(O)nc3ccc(/C(N)=N\C(C)C)cc3c12`, the 50% inhibitory concentration (IC50) worked out at 5.4 µM in the assay with MCF7; 7.57 µM in the assay on SW-620 [1]; 4.3 µM with HeLa [2]; 18.7 µM in assay [3]; 8.59 µM in assay [4]; 5.98 µM with MIA PaCa-2 [5]. Moreover, the Apoptosis in the assay with HeLa [6] is recorded as 6%; with HeLa [7], 8%; in the assay on SW-620 [8], 15%; with SW-620 [9], 16%; with MIA PaCa-2 [10], 3%; in the assay on MIA PaCa-2 [11], 17%.
